Measured values published in ChEMBL document CHEMBL2401735, “Synthesis and cytotoxicity of novel (thiazol-2-yl)hydrazine derivatives as promising anti-Candida agents” (Eur J Med Chem, 2013).
≈ marks a conversion by molar mass, not a printed value.

What was measured:
[1] = Cytotoxicity against human Hep2 cells assessed as reduction of cell viability after 24 hrs by trypan blue exclusion assay; type: cell-based; details: HEp-2 cells
How it was run: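 Hep2 cells in DMEM with 10% FBS, penicillin-streptomycin, 5% CO₂, 37 °C. Cells at 1 × 10⁵/mL exposed 24 h to seven concentrations (0.005-100 µg/mL), DMSO ≤0.5% final; controls were medium alone, DMSO, and 1 mM sodium nitroprusside. Cells scraped, allowed 30 min recovery, mixed 1:1 with 0.4% trypan blue, counted by hemocytometer by two operators.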

[2] = Cytotoxicity against human Hep2 cells assessed as cell survival fraction at 0.005 ug/ml after 24 hrs by trypan blue exclusion assay (reference value: 97 to 98%); type: cell-based; details: HEp-2 cells, read-out: Survival
[3] = Cytotoxicity against human Hep2 cells assessed as cell survival fraction at 0.05 ug/ml after 24 hrs by trypan blue exclusion assay (reference value: 97 to 98%); type: cell-based; details: HEp-2 cells, read-out: Survival
[4] = Cytotoxicity against human Hep2 cells assessed as cell survival fraction at 0.5 ug/ml after 24 hrs by trypan blue exclusion assay (reference value: 97 to 98%); type: cell-based; details: HEp-2 cells, read-out: Survival
[5] = Cytotoxicity against human Hep2 cells assessed as cell survival fraction at 5 ug/ml after 24 hrs by trypan blue exclusion assay (reference value: 97 to 98%); type: cell-based; details: HEp-2 cells, read-out: Survival
[6] = Cytotoxicity against human Hep2 cells assessed as cell survival fraction at 10 ug/ml after 24 hrs by trypan blue exclusion assay (reference value: 97 to 98%); type: cell-based; details: HEp-2 cells, read-out: Survival
[7] = Cytotoxicity against human Hep2 cells assessed as cell survival fraction at 50 ug/ml after 24 hrs by trypan blue exclusion assay (reference value: 97 to 98%); type: cell-based; details: HEp-2 cells, read-out: Survival
[8] = Cytotoxicity against human Hep2 cells assessed as cell survival fraction at 100 ug/ml after 24 hrs by trypan blue exclusion assay (reference value: 97 to 98%); type: cell-based; details: HEp-2 cells, read-out: Survival
[Candida] sake = Anticandida activity against Candida sake clinical isolate assessed as growth inhibition after 24 hrs by broth microdilution method; type: functional; details: Fermentozyma sake
How it was run: (§1)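 Clinical Candida isolates subcultured for purity and optimal growth before testing; compounds dissolved in DMSO. Broth microdilution per NCCLS in Sabouraud dextrose broth, serial dilutions, inoculum about 10³/mL, with growth control and medium-only control; 24 h incubation at 37 °C. MIC is the lowest concentration giving complete visible inhibition.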

Candida parapsilosis = experiment: Anticandida activity against Candida parapsilosis clinical isolate assessed as growth inhibition after 24 hrs by broth microdilution method; type: functional; details: Lodderomyces parapsilosis; how it was run: as §1
Pichia kudriavzevii = experiment: Anticandida activity against Candida krusei clinical isolate assessed as growth inhibition after 24 hrs by broth microdilution method; type: functional; how it was run: as §1
Candida tropicalis = experiment: Anticandida activity against Candida tropicalis clinical isolate assessed as growth inhibition after 24 hrs by broth microdilution method; type: functional; how it was run: as §1
Nakaseomyces glabratus = experiment: Anticandida activity against Candida glabrata clinical isolate assessed as growth inhibition after 24 hrs by broth microdilution method; type: functional; how it was run: as §1
Candida albicans = experiment: Anticandida activity against Candida albicans clinical isolate assessed as growth inhibition after 24 hrs by broth microdilution method; type: functional; how it was run: as §1
Klebsiella oxytoca = experiment: Antibacterial activity against Klebsiella oxytoca assessed as growth inhibition after 18 to 22 hrs by broth microdilution method; type: functional
How it was run: (§2)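 Bacterial isolates subcultured for purity, identified conventionally. Broth microdilution per NCCLS in Mueller-Hinton II broth; plates with growth control (no compound) and medium-only control, incubated 18-22 h at 35 °C. MIC taken as lowest concentration giving complete growth inhibition by unaided eye.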

Proteus mirabilis = experiment: Antibacterial activity against Proteus mirabilis assessed as growth inhibition after 18 to 22 hrs by broth microdilution method; type: functional; how it was run: as §2
Enterobacter sp. = experiment: Antibacterial activity against Enterobacter spp. assessed as growth inhibition after 18 to 22 hrs by broth microdilution method; type: functional; how it was run: as §2
Escherichia coli = experiment: Antibacterial activity against Escherichia coli assessed as growth inhibition after 18 to 22 hrs by broth microdilution method; type: functional; how it was run: as §2
Enterococcus faecalis = experiment: Antibacterial activity against […] assessed as growth inhibition after 18 to 22 hrs by broth microdilution method; type: functional; how it was run: as §2
Staphylococcus warneri = experiment: Antibacterial activity against Staphylococcus warneri assessed as growth inhibition after 18 to 22 hrs by broth microdilution method; type: functional; how it was run: as §2
Staphylococcus aureus = experiment: Antibacterial activity against Staphylococcus aureus assessed as growth inhibition after 18 to 22 hrs by broth microdilution method; type: functional; how it was run: as §2
[9] = tested on: Streptococcus alpha-hemolyticus; experiment: Antibacterial activity against Streptococcus alpha-hemolyticus assessed as growth inhibition after 18 to 22 hrs by broth microdilution method

| SMILES | MIC ([Candida] sake) | MIC (Candida parapsilosis) | MIC (Pichia kudriavzevii) | MIC (Candida tropicalis) | MIC (Nakaseomyces glabratus) | MIC (Candida albicans) | MIC (Klebsiella oxytoca) | MIC (Proteus mirabilis) | MIC (Enterobacter sp.) | MIC (Escherichia coli) | MIC (Enterococcus faecalis) | MIC (Staphylococcus warneri) | MIC (Staphylococcus aureus) | MIC [9] | other results |
| --- | --- | --- | --- | --- | --- | --- | --- | --- | --- | --- | --- | --- | --- | --- | --- |
| CCCC/C(CC)=N/Nc1nc(-c2ccc(OC)cc2)cs1 | 2 µg/mL (≈ 6.3 µM) | 2 µg/mL (≈ 6.3 µM) | 2 µg/mL (≈ 6.3 µM) | 2 µg/mL (≈ 6.3 µM) | 0.5 µg/mL (≈ 1.58 µM) | 0.25 µg/mL (≈ 0.788 µM) | > 256 µg/mL | > 256 µg/mL | > 256 µg/mL | > 256 µg/mL | > 256 µg/mL | > 256 µg/mL | > 256 µg/mL | > 256 µg/mL | CC50 at 24 h [1]: 35 µg/mL (≈ 110 µM); viability at 24 h, 0.005 ug/ml [2]: 93%; viability at 24 h, 0.05 ug/ml [3]: 90.2%; viability at 24 h, 0.5 ug/ml [4]: 84%; viability at 24 h, 5 ug/ml [5]: 81%; viability at 24 h, 10 ug/ml [6]: 70.2%; viability at 24 h, 50 ug/ml [7]: 0%; viability at 24 h, 100 ug/ml [8]: 0% |
| COc1ccc(-c2csc(N/N=C(\C)C3CCCCC3)n2)cc1 | 16 µg/mL (≈ 48.6 µM) | 16 µg/mL (≈ 48.6 µM) | 16 µg/mL (≈ 48.6 µM) | 16 µg/mL (≈ 48.6 µM) | 4 µg/mL (≈ 12.1 µM) | 2 µg/mL (≈ 6.07 µM) | > 256 µg/mL | > 256 µg/mL | > 256 µg/mL | > 256 µg/mL | > 256 µg/mL | > 256 µg/mL | > 256 µg/mL | > 256 µg/mL | – |
| COc1ccc(-c2csc(N/N=C3/C=CC(C)(C)CC3)n2)cc1 | 256 µg/mL (≈ 782 µM) | 64 µg/mL (≈ 195 µM) | 256 µg/mL (≈ 782 µM) | 256 µg/mL (≈ 782 µM) | 32 µg/mL (≈ 97.7 µM) | 8 µg/mL (≈ 24.4 µM) | > 256 µg/mL | > 256 µg/mL | > 256 µg/mL | > 256 µg/mL | > 256 µg/mL | > 256 µg/mL | > 256 µg/mL | > 256 µg/mL | – |
| CCC(CC)=NNc1nc(-c2ccc(OC)cc2OC)cs1 | 256 µg/mL (≈ 801 µM) | 256 µg/mL (≈ 801 µM) | 256 µg/mL (≈ 801 µM) | 256 µg/mL (≈ 801 µM) | 128 µg/mL (≈ 401 µM) | 128 µg/mL (≈ 401 µM) | > 256 µg/mL | > 256 µg/mL | > 256 µg/mL | > 256 µg/mL | > 256 µg/mL | > 256 µg/mL | > 256 µg/mL | > 256 µg/mL | – |
| COc1ccc(-c2csc(NN=C(C)C)n2)cc1 | 16 µg/mL (≈ 61.2 µM) | 16 µg/mL (≈ 61.2 µM) | 16 µg/mL (≈ 61.2 µM) | 2 µg/mL (≈ 7.65 µM) | 0.5 µg/mL (≈ 1.91 µM) | 0.25 µg/mL (≈ 0.957 µM) | > 256 µg/mL | > 256 µg/mL | > 256 µg/mL | > 256 µg/mL | > 256 µg/mL | > 256 µg/mL | > 256 µg/mL | > 256 µg/mL | – |
| COc1ccc(-c2csc(N/N=C(\C)C3CCCCC3)n2)c(OC)c1 | 256 µg/mL (≈ 712 µM) | 256 µg/mL (≈ 712 µM) | 256 µg/mL (≈ 712 µM) | 256 µg/mL (≈ 712 µM) | 64 µg/mL (≈ 178 µM) | 64 µg/mL (≈ 178 µM) | > 256 µg/mL | > 256 µg/mL | > 256 µg/mL | > 256 µg/mL | > 256 µg/mL | > 256 µg/mL | > 256 µg/mL | > 256 µg/mL | – |
| CCCC/C(CC)=N/Nc1nc(-c2ccc(Cl)cc2Cl)cs1 | 8 µg/mL (≈ 22.5 µM) | 8 µg/mL (≈ 22.5 µM) | 4 µg/mL (≈ 11.2 µM) | 4 µg/mL (≈ 11.2 µM) | 4 µg/mL (≈ 11.2 µM) | 2 µg/mL (≈ 5.61 µM) | > 256 µg/mL | > 256 µg/mL | > 256 µg/mL | > 256 µg/mL | > 256 µg/mL | > 256 µg/mL | > 256 µg/mL | > 256 µg/mL | – |
